Source: ChEMBL document CHEMBL1141713, “Bisphosphonate inhibitors of ATP-mediated HIV-1 reverse transcriptase catalyzed excision of chain-terminating 3'-azido, 3'-deoxythymidine: a QSAR investigation” (Bioorg Med Chem, 2008)
The source made the active and inactive calls. The calls are words filed in the database; no cut-off is given here.

Molecular target: not listed separately
Assay: Inhibition of the ATP-mediated HIV1 reverse transcriptase D67N/K70R/T215F/K219Q mutant catalyzed 3'-azido, 3'-deoxythymidine excision from AZT-terminated DNA primers
Set-up: species or system Human immunodeficiency virus 1
Outline: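 TAM-RT incubated with 5′-³²P-labeled 57/19 heteropolymeric DNA T/P whose 20 nt primer was chain-terminated with AZTMP (RT:T/P 4:1), in 50 mM Tris-HCl pH 8.0, 50 mM KCl, with or without varying bisphosphonate. Started with 10 mM MgCl₂ + 3.0 mM ATP, inorganic pyrophosphatase included. Timed aliquots quenched in formamide/EDTA dye. 20 nt and 19 nt excision product resolved on denaturing gel, quantified by phosphorimaging; IC₅₀.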

**Q.** With `COc1cccc(CC(O)(P(=O)(O)O)P(=O)(O)O)c1` as the molecule, how does the IC50 read?
**A.** 5.4 µM

**Q.** And the pIC50?
**A.** 5.3

**Q.** Which IC50 does the source give for `O=P(O)(O)C(O)(Cc1ccc(Cl)c(Cl)c1)P(=O)(O)O` here?
**A.** 0.5 µM

**Q.** What about the pIC50 of the same molecule?
**A.** 6.3

**Q.** Which results are given for `COc1ccc(-c2ccc(CC(O)(P(=O)(O)O)P(=O)(O)O)cc2)cc1`?
**A.** IC50: 5.2 µM; pIC50: 5.3

**Q.** Which results are given for `O=P(O)(O)C(Nc1cccc(CO)c1)P(=O)(O)O`?
**A.** IC50: 7.9 µM; pIC50: 5.1

**Q.** Which IC50 does the source give for `CCCCCCCCCC(O)(P(=O)(O)O)P(=O)(O)O` here?
**A.** 302 µM

**Q.** And the pIC50?
**A.** 3.5

**Q.** With `O=P(O)(O)C(Nc1cccc(Br)c1)P(=O)(O)O` as the molecule, how does the IC50 read?
**A.** 1 µM

**Q.** What about the pIC50 of the same molecule?
**A.** 6

**Q.** What does the source list for `O=P(O)(O)C(Nc1cccc(-c2cc(F)cc(F)c2)c1)P(=O)(O)O`?
**A.** IC50: 2.2 µM; pIC50: 5.7

**Q.** What does the source list for `O=P(O)(O)C(O)(Cc1cccc2ccccc12)P(=O)(O)O`?
**A.** IC50: 1.3 µM; pIC50: 5.9

**Q.** Which IC50 does the source give for `CN(C)c1ccccc1CC(O)(P(=O)(O)O)P(=O)(O)O` here?
**A.** 51.3 µM

**Q.** What about the pIC50 of the same molecule?
**A.** 4.3

**Q.** Which IC50 does the source give for `O=P(O)(O)C(Nc1ccc(-c2ccccc2)cc1)P(=O)(O)O` here?
**A.** 302 µM

**Q.** What about the pIC50 of the same molecule?
**A.** 3.5

**Q.** Which IC50 does the source give for `O=P(O)(O)C(O)(Cc1ccc(-c2ccc(Cl)cc2)cc1)P(=O)(O)O` here?
**A.** 3.9 µM

**Q.** And the pIC50?
**A.** 5.4

**Q.** Which results are given for `COCc1cccc(NC(P(=O)(O)O)P(=O)(O)O)c1`?
**A.** IC50: 9.5 µM; pIC50: 5

**Q.** Which IC50 does the source give for `Cc1ccc(NC(P(=O)(O)O)P(=O)(O)O)cc1-c1ccccc1` here?
**A.** 5 µM

**Q.** And the pIC50?
**A.** 5.3

**Q.** What does the source list for `O=P(O)(O)C(O)(Cc1cccc(-c2ccc(F)cc2)c1)P(=O)(O)O`?
**A.** IC50: 1.9 µM; pIC50: 5.7

**Q.** With `CN(CCCc1ccccc1)CCC(O)(P(=O)(O)O)P(=O)(O)O` as the molecule, how does the IC50 read?
**A.** 302 µM

**Q.** What about the pIC50 of the same molecule?
**A.** 3.5

**Q.** With `O=P(O)(O)C(O)(Cc1cccc(-c2ccc(F)c(F)c2)c1)P(=O)(O)O` as the molecule, how does the IC50 read?
**A.** 1 µM

**Q.** What about the pIC50 of the same molecule?
**A.** 6

**Q.** Which IC50 does the source give for `O=P(O)(O)C(CNc1cccc(-c2ccccc2)c1)P(=O)(O)O` here?
**A.** 11.2 µM

**Q.** What about the pIC50 of the same molecule?
**A.** 5

Tested on: not listed separately
Assay: Toxicity against human MCF7 cells assessed as growth inhibition by broth microdilution method
Format: cell-based
Outline: (§1)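 Cells grown in RPMI-1640 with 2mM L-glutamine and 10% FBS at 37°C, 5% CO₂. Seeded at 5,000 cells/well and exposed to compounds in half-log serial dilution, 316μM–10nM (100μM–10nM when the DMSO stock was used), for 4 days. Read-out by MTT, absorbance at 600nm. IC₅₀ fitted to a rectangular hyperbola with Imax fixed at 100%.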

**Q.** With `COc1cccc(CC(O)(P(=O)(O)O)P(=O)(O)O)c1` as the molecule, how does the IC50 read?
**A.** > 300 µM

**Q.** Which IC50 does the source give for `O=P(O)(O)C(O)(Cc1ccc(Cl)c(Cl)c1)P(=O)(O)O` here?
**A.** 213 µM

**Q.** Which IC50 does the source give for `O=P(O)(O)C(Nc1cccc(CO)c1)P(=O)(O)O` here?
**A.** > 300 µM

**Q.** With `O=P(O)(O)C(Nc1cccc(Br)c1)P(=O)(O)O` as the molecule, how does the IC50 read?
**A.** > 300 µM

**Q.** With `O=P(O)(O)C(Nc1cccc(-c2cc(F)cc(F)c2)c1)P(=O)(O)O` as the molecule, how does the IC50 read?
**A.** > 100 µM

**Q.** With `O=P(O)(O)C(O)(Cc1cccc2ccccc12)P(=O)(O)O` as the molecule, how does the IC50 read?
**A.** 259 µM

**Q.** With `CN(C)c1ccccc1CC(O)(P(=O)(O)O)P(=O)(O)O` as the molecule, how does the IC50 read?
**A.** > 300 µM

**Q.** With `O=P(O)(O)C(O)(Cc1ccc(-c2ccc(Cl)cc2)cc1)P(=O)(O)O` as the molecule, how does the IC50 read?
**A.** > 100 µM

**Q.** Which IC50 does the source give for `COCc1cccc(NC(P(=O)(O)O)P(=O)(O)O)c1` here?
**A.** > 300 µM

**Q.** With `Cc1ccc(NC(P(=O)(O)O)P(=O)(O)O)cc1-c1ccccc1` as the molecule, how does the IC50 read?
**A.** 296 µM

**Q.** Which IC50 does the source give for `O=P(O)(O)C(O)(Cc1cccc(-c2ccc(F)cc2)c1)P(=O)(O)O` here?
**A.** 173 µM

**Q.** For `O=P(O)(O)C(O)(Cc1cccc(-c2ccc(F)c(F)c2)c1)P(=O)(O)O`, which IC50 is on record?
**A.** 225 µM

**Q.** For `O=P(O)(O)C(CNc1cccc(-c2ccccc2)c1)P(=O)(O)O`, which IC50 is on record?
**A.** > 300 µM

Tested on: not listed separately
Assay: Toxicity against human SF268 cells assessed as growth inhibition by broth microdilution method
Format: cell-based, SF-268
Outline: as §1

**Q.** Which IC50 does the source give for `COc1cccc(CC(O)(P(=O)(O)O)P(=O)(O)O)c1` here?
**A.** > 300 µM

**Q.** With `O=P(O)(O)C(O)(Cc1ccc(Cl)c(Cl)c1)P(=O)(O)O` as the molecule, how does the IC50 read?
**A.** 208 µM

**Q.** For `O=P(O)(O)C(Nc1cccc(CO)c1)P(=O)(O)O`, which IC50 is on record?
**A.** > 300 µM

**Q.** With `O=P(O)(O)C(Nc1cccc(Br)c1)P(=O)(O)O` as the molecule, how does the IC50 read?
**A.** > 300 µM

**Q.** For `O=P(O)(O)C(Nc1cccc(-c2cc(F)cc(F)c2)c1)P(=O)(O)O`, which IC50 is on record?
**A.** > 100 µM

**Q.** Which IC50 does the source give for `O=P(O)(O)C(O)(Cc1cccc2ccccc12)P(=O)(O)O` here?
**A.** 225 µM

**Q.** For `CN(C)c1ccccc1CC(O)(P(=O)(O)O)P(=O)(O)O`, which IC50 is on record?
**A.** > 300 µM

**Q.** For `O=P(O)(O)C(O)(Cc1ccc(-c2ccc(Cl)cc2)cc1)P(=O)(O)O`, which IC50 is on record?
**A.** > 100 µM

**Q.** With `COCc1cccc(NC(P(=O)(O)O)P(=O)(O)O)c1` as the molecule, how does the IC50 read?
**A.** > 300 µM

**Q.** With `Cc1ccc(NC(P(=O)(O)O)P(=O)(O)O)cc1-c1ccccc1` as the molecule, how does the IC50 read?
**A.** 297 µM

**Q.** For `O=P(O)(O)C(O)(Cc1cccc(-c2ccc(F)cc2)c1)P(=O)(O)O`, which IC50 is on record?
**A.** 224 µM

**Q.** With `O=P(O)(O)C(O)(Cc1cccc(-c2ccc(F)c(F)c2)c1)P(=O)(O)O` as the molecule, how does the IC50 read?
**A.** 236 µM

**Q.** Which IC50 does the source give for `O=P(O)(O)C(CNc1cccc(-c2ccccc2)c1)P(=O)(O)O` here?
**A.** > 300 µM

Tested on: not listed separately
Assay: Toxicity against human NCI-H460 cells assessed as growth inhibition by broth microdilution method
Format: cell-based
Outline: as §1

**Q.** Which IC50 does the source give for `COc1cccc(CC(O)(P(=O)(O)O)P(=O)(O)O)c1` here?
**A.** > 300 µM

**Q.** With `O=P(O)(O)C(O)(Cc1ccc(Cl)c(Cl)c1)P(=O)(O)O` as the molecule, how does the IC50 read?
**A.** 241 µM

**Q.** For `O=P(O)(O)C(Nc1cccc(CO)c1)P(=O)(O)O`, which IC50 is on record?
**A.** > 300 µM

**Q.** Which IC50 does the source give for `O=P(O)(O)C(Nc1cccc(Br)c1)P(=O)(O)O` here?
**A.** > 300 µM

**Q.** With `O=P(O)(O)C(Nc1cccc(-c2cc(F)cc(F)c2)c1)P(=O)(O)O` as the molecule, how does the IC50 read?
**A.** > 100 µM

**Q.** For `O=P(O)(O)C(O)(Cc1cccc2ccccc12)P(=O)(O)O`, which IC50 is on record?
**A.** 248 µM

**Q.** With `CN(C)c1ccccc1CC(O)(P(=O)(O)O)P(=O)(O)O` as the molecule, how does the IC50 read?
**A.** > 300 µM

**Q.** With `O=P(O)(O)C(O)(Cc1ccc(-c2ccc(Cl)cc2)cc1)P(=O)(O)O` as the molecule, how does the IC50 read?
**A.** > 100 µM

**Q.** Which IC50 does the source give for `COCc1cccc(NC(P(=O)(O)O)P(=O)(O)O)c1` here?
**A.** > 300 µM

**Q.** With `Cc1ccc(NC(P(=O)(O)O)P(=O)(O)O)cc1-c1ccccc1` as the molecule, how does the IC50 read?
**A.** 301 µM

**Q.** Which IC50 does the source give for `O=P(O)(O)C(O)(Cc1cccc(-c2ccc(F)cc2)c1)P(=O)(O)O` here?
**A.** 175 µM

**Q.** With `O=P(O)(O)C(O)(Cc1cccc(-c2ccc(F)c(F)c2)c1)P(=O)(O)O` as the molecule, how does the IC50 read?
**A.** 253 µM

**Q.** With `O=P(O)(O)C(CNc1cccc(-c2ccccc2)c1)P(=O)(O)O` as the molecule, how does the IC50 read?
**A.** > 300 µM

Tested on: Human immunodeficiency virus 1
Assay: Inhibition of the ATP-mediated HIV1 reverse transcriptase D67N/K70R/T215F/K219Q mutant catalyzed DNA synthesis

**Q.** For `COc1cccc(CC(O)(P(=O)(O)O)P(=O)(O)O)c1`, which Activity is on record?
**A.** inactive

**Q.** With `O=P(O)(O)C(O)(Cc1ccc(Cl)c(Cl)c1)P(=O)(O)O` as the molecule, how does the Activity read?
**A.** inactive

**Q.** For `COc1ccc(-c2ccc(CC(O)(P(=O)(O)O)P(=O)(O)O)cc2)cc1`, which Activity is on record?
**A.** inactive

**Q.** For `O=P(O)(O)C(Nc1cccc(CO)c1)P(=O)(O)O`, which Activity is on record?
**A.** inactive

**Q.** For `O=P(O)(O)C(Nc1cccc(Br)c1)P(=O)(O)O`, which Activity is on record?
**A.** inactive

**Q.** Which Activity does the source give for `O=P(O)(O)C(Nc1cccc(-c2cc(F)cc(F)c2)c1)P(=O)(O)O` here?
**A.** inactive

**Q.** With `O=P(O)(O)C(O)(Cc1cccc2ccccc12)P(=O)(O)O` as the molecule, how does the Activity read?
**A.** inactive

**Q.** With `CN(C)c1ccccc1CC(O)(P(=O)(O)O)P(=O)(O)O` as the molecule, how does the Activity read?
**A.** inactive

**Q.** For `O=P(O)(O)C(O)(Cc1ccc(-c2ccc(Cl)cc2)cc1)P(=O)(O)O`, which Activity is on record?
**A.** inactive

**Q.** With `COCc1cccc(NC(P(=O)(O)O)P(=O)(O)O)c1` as the molecule, how does the Activity read?
**A.** inactive

**Q.** Which Activity does the source give for `Cc1ccc(NC(P(=O)(O)O)P(=O)(O)O)cc1-c1ccccc1` here?
**A.** inactive

**Q.** Which Activity does the source give for `O=P(O)(O)C(O)(Cc1cccc(-c2ccc(F)cc2)c1)P(=O)(O)O` here?
**A.** inactive

**Q.** Which Activity does the source give for `O=P(O)(O)C(O)(Cc1cccc(-c2ccc(F)c(F)c2)c1)P(=O)(O)O` here?
**A.** inactive

**Q.** For `O=P(O)(O)C(CNc1cccc(-c2ccccc2)c1)P(=O)(O)O`, which Activity is on record?
**A.** inactive
